This is an account of results in ChEMBL document CHEMBL1123986, “Oral absorption of cephalosporin antibiotics. 2. Expanded structure-activity relationships of 7-(arylacetamido)-3-substituted cephalosporins” (1988).

One assay concerns Streptococcus pyogenes. In words: Minimum inhibitory concentration against Streptococcus pyogenes. The class given is functional. The method in brief: (§1)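 Agar dilution MIC in μg/mL. […] Organisms not run are marked not tested.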
Assay [1] has as its system Haemophilus influenzae. Put plainly: (§2) Minimum inhibitory concentration against Haemophilus influenzae. The format is functional. The method in brief: as §1
The test system of another assay is Salmonella typhi. Put plainly: Minimum inhibitory concentration against Salmonella typhi. The class given is functional, Salmonella enterica subsp. enterica serovar Typhi. The following applies: Salmonella enterica.
The test system of a further assay is Klebsiella aerogenes. In words: Minimum inhibitory concentration against Enterobacter aerogenes. The class given is functional. The method in brief: as §1
In the next assay the test system is Streptococcus pneumoniae. Put plainly: Minimum inhibitory concentration against Streptococcus pneumoniae. The class given is functional. The method in brief: as §1
In assay [2] the test system is Haemophilus influenzae. Described as §2. The format is functional. The method in brief:
as §1
The source holds these as a separate data set.

A further assay relates to Escherichia coli. In words: Minimum inhibitory concentration against Escherichia coli. The class given is functional. The method in brief: as §1
In a further assay the test system is Staphylococcus aureus. In words: Minimum inhibitory concentration against Staphylococcus aureus. The class given is functional. The method in brief: as §1
Another assay relates to Klebsiella pneumoniae. In words: Minimum inhibitory concentration against Klebsiella pneumoniae. The format is functional. The method in brief: as §1

In brackets after ≈: the same amount, converted by molar mass.

Regarding `O=C(Cc1noc(C(Cl)(Cl)Cl)n1)N[C@@H]1C(=O)N2C(C(=O)O)=CCS[C@H]12`, the MIC with Streptococcus pyogenes turned out to be 2 µg/mL (≈ 4.68 µM); in the assay on Haemophilus influenzae [1], 32 µg/mL (≈ 74.8 µM); against Salmonella typhi, 16 µg/mL (≈ 37.4 µM); against Klebsiella aerogenes it was 128 µg/mL (≈ 299 µM); against Streptococcus pneumoniae it was 2 µg/mL (≈ 4.68 µM); with Haemophilus influenzae [2] it was 16 µg/mL (≈ 37.4 µM). Besides, the MIC against Escherichia coli is 32 µg/mL (≈ 74.8 µM); against Staphylococcus aureus, 2 µg/mL (≈ 4.68 µM); against Klebsiella pneumoniae, 32 µg/mL (≈ 74.8 µM).
For the molecule `Nc1ccc(CC(=O)N[C@@H]2C(=O)N3C(C(=O)O)=C(Cl)CS[C@H]23)cc1`, the MIC with Streptococcus pyogenes came to 0.06 µg/mL (≈ 0.163 µM); in the assay with Haemophilus influenzae [1], 1 µg/mL (≈ 2.72 µM); against Salmonella typhi, 2 µg/mL (≈ 5.44 µM); with Klebsiella aerogenes, 128 µg/mL (≈ 348 µM); against Streptococcus pneumoniae, 0.125 µg/mL (≈ 0.34 µM); against Haemophilus influenzae [2] it was 0.5 µg/mL (≈ 1.36 µM). The MIC in the assay on Escherichia coli stood at 16 µg/mL (≈ 43.5 µM); against Staphylococcus aureus, 0.5 µg/mL (≈ 1.36 µM); in the assay with Klebsiella pneumoniae, 2 µg/mL (≈ 5.44 µM).
Take `O=C(COc1ccc(Cl)cc1)N[C@@H]1C(=O)N2C(C(=O)O)=C(Cl)CS[C@H]12`: the MIC is 0.03 µg/mL (≈ 0.0744 µM) against Streptococcus pyogenes; 1 µg/mL (≈ 2.48 µM) in the assay on Haemophilus influenzae [1]; more than 128 µg/mL in the assay on Salmonella typhi; more than 128 µg/mL in the assay on Klebsiella aerogenes; 0.03 µg/mL (≈ 0.0744 µM) against Streptococcus pneumoniae; 1 µg/mL (≈ 2.48 µM) against Haemophilus influenzae [2]. Further, the MIC with Escherichia coli was more than 128 µg/mL; in the assay with Staphylococcus aureus, 0.125 µg/mL (≈ 0.31 µM); against Klebsiella pneumoniae it was more than 128 µg/mL.
As to `COc1ccc(OCC(=O)N[C@@H]2C(=O)N3C(C(=O)O)=C(Cl)CS[C@H]23)cc1`, the MIC is 0.06 µg/mL (≈ 0.15 µM) against Streptococcus pyogenes; 2 µg/mL (≈ 5.01 µM) in the assay on Haemophilus influenzae [1]; more than 128 µg/mL against Salmonella typhi; more than 128 µg/mL with Klebsiella aerogenes; 0.125 µg/mL (≈ 0.313 µM) with Streptococcus pneumoniae; 2 µg/mL (≈ 5.01 µM) with Haemophilus influenzae [2]. Besides, the MIC against Escherichia coli is more than 128 µg/mL; against Staphylococcus aureus it was 0.25 µg/mL (≈ 0.627 µM); against Klebsiella pneumoniae it was more than 128 µg/mL.
With `COc1ccccc1CC(=O)N[C@@H]1C(=O)N2C(C(=O)O)=C(Cl)CS[C@H]12`, the MIC is 1 µg/mL (≈ 2.61 µM) against Streptococcus pyogenes; 2 µg/mL (≈ 5.22 µM) against Haemophilus influenzae [1]; more than 128 µg/mL in the assay on Salmonella typhi; more than 128 µg/mL against Klebsiella aerogenes; 1 µg/mL (≈ 2.61 µM) against Streptococcus pneumoniae; 1 µg/mL (≈ 2.61 µM) against Haemophilus influenzae [2]. For the same molecule, the MIC is more than 128 µg/mL in the assay on Escherichia coli, 1 µg/mL (≈ 2.61 µM) against Staphylococcus aureus and more than 128 µg/mL in the assay with Klebsiella pneumoniae.
Turning to `O=C(Cc1ccc(Cl)cc1)N[C@@H]1C(=O)N2C(C(=O)O)=C(Cl)CS[C@H]12`, the MIC was 0.06 µg/mL (≈ 0.155 µM) against Streptococcus pyogenes; 1 µg/mL (≈ 2.58 µM) in the assay with Haemophilus influenzae [1]; 64 µg/mL (≈ 165 µM) in the assay on Salmonella typhi; more than 128 µg/mL against Klebsiella aerogenes; 0.125 µg/mL (≈ 0.323 µM) against Streptococcus pneumoniae; 0.5 µg/mL (≈ 1.29 µM) in the assay on Haemophilus influenzae [2]. Besides, the figures for the MIC in the assay with Escherichia coli, against Staphylococcus aureus and in the assay on Klebsiella pneumoniae were 64 µg/mL (≈ 165 µM), 0.25 µg/mL (≈ 0.646 µM) and 128 µg/mL (≈ 331 µM), respectively.
In the case of `Cc1nc(CC(=O)N[C@@H]2C(=O)N3C(C(=O)O)=C(Cl)CS[C@H]23)c(-c2ccccc2)s1`, the MIC in the assay with Streptococcus pyogenes is 0.015 µg/mL (≈ 0.0333 µM); against Haemophilus influenzae [1], 32 µg/mL (≈ 71.1 µM); against Salmonella typhi it was more than 128 µg/mL; with Klebsiella aerogenes, more than 128 µg/mL; in the assay on Streptococcus pneumoniae it was 0.06 µg/mL (≈ 0.133 µM); with Haemophilus influenzae [2], 32 µg/mL (≈ 71.1 µM). The MIC against Escherichia coli was more than 128 µg/mL; with Staphylococcus aureus it was 0.125 µg/mL (≈ 0.278 µM); in the assay on Klebsiella pneumoniae it was more than 128 µg/mL.
In the case of `COc1ccc(CC(=O)N[C@@H]2C(=O)N3C(C(=O)O)=C(Cl)CS[C@H]23)cc1OC`, the MIC against Streptococcus pyogenes is 0.3 µg/mL (≈ 0.727 µM); in the assay with Haemophilus influenzae [1], 1 µg/mL (≈ 2.42 µM); in the assay with Salmonella typhi it was 128 µg/mL (≈ 310 µM); against Klebsiella aerogenes it was more than 128 µg/mL; against Streptococcus pneumoniae, 0.06 µg/mL (≈ 0.145 µM); against Haemophilus influenzae [2], 0.5 µg/mL (≈ 1.21 µM). Besides, the MIC in the assay with Escherichia coli is 128 µg/mL (≈ 310 µM); in the assay with Staphylococcus aureus, 0.25 µg/mL (≈ 0.606 µM); in the assay with Klebsiella pneumoniae, 128 µg/mL (≈ 310 µM).
For the molecule `O=Cc1ccc(OCC(=O)N[C@@H]2C(=O)N3C(C(=O)O)=C(Cl)CS[C@H]23)cc1`, the MIC was 0.015 µg/mL (≈ 0.0378 µM) against Streptococcus pyogenes; 2 µg/mL (≈ 5.04 µM) in the assay on Haemophilus influenzae [1]; more than 128 µg/mL in the assay with Salmonella typhi; more than 128 µg/mL in the assay on Klebsiella aerogenes; 0.03 µg/mL (≈ 0.0756 µM) against Streptococcus pneumoniae; 1 µg/mL (≈ 2.52 µM) against Haemophilus influenzae [2]. In addition, the results for the MIC against Escherichia coli, with Staphylococcus aureus and with Klebsiella pneumoniae were more than 128 µg/mL, 0.25 µg/mL (≈ 0.63 µM) and more than 128 µg/mL, respectively.
